# Only some compounds are listed: those with a hit (about 1.8% of all), similar ones and a draw of the others.
# 697 NFkB inh: inhibitors of PMA/ionomycin-induced NF-kB reporter, 697 cells, primary screen, B-cell NF-kB inhibitor project, cell-based, luminescence, uHTS. AID 435022, 2010. 330,000 compounds, 0.33% hits. inhibition, % at 4 µM. 697 B-cell NF-kB luciferase reporter, 16 h; in the data active means inhibition above about 35%
# NR2E3 ag-1: NR2E3 agonists in two-hybrid cells, primary screen, cell-based, luminescence, CHO-S, Gal4-NCOR/VP16-NR2E3. Photoreceptor-specific nuclear receptor (Homo sapiens), Q9Y5X4. luciferase. inhibition of corepressor binding, % at 3.98 µM. 360,000 compounds, 0.35% hits. AID 602229, 2012;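 active means inhibition above the mean of all tested compounds plus 3 SD, cut at about 70% in these data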;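 further: 0% = DMSO with NR2E3 transfected cells and 100% = cells lacking NR2E3 construct; higher means lower luciferase signal from less NR2E3 corepressor binding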
# Target sequence (Q9Y5X4 whole entry, looked up, the tested form may be a part): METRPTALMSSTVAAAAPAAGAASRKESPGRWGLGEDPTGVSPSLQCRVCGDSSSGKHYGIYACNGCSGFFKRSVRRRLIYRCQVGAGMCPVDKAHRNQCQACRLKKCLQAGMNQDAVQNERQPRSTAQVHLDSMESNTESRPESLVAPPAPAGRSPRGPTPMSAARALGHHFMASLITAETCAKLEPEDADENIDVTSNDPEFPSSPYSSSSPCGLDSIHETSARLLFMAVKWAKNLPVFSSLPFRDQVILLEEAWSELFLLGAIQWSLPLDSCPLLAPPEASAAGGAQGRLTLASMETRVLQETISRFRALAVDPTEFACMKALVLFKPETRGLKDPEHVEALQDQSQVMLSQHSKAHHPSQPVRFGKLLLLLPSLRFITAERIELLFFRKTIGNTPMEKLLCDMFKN
# Gli-Sufu antag: Gli-Sufu pathway antagonists, primary screen, luciferase luminescence, Sufu-KO-LIGHT cells, uHTS | AID 588413, 2011 | inhibition, % at 5 µM | Sufu-KO-LIGHT fibroblasts, Gli luciferase reporter luminescence | 340,000 compounds, 0.74% hits;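 active means inhibition above about 55%, limit read from the data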;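 further: 0% = DMSO-treated cells and 100% = wells with medium but no cells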
# Jurkat NFkB inh: inhibitors of induced NF-kB luciferase reporter, primary screen, TCR NF-kB activation inhibitor project, cell-based, luminescence, uHTS; Jurkat, PMA/ionomycin-induced NF-kB luciferase reporter; inhibition, % at 4 µM; 330,000 compounds, 0.53% hits; in the data active means inhibition above about 50%
# NR2E3 ag-2: inhibitors of NR2E3-RetCOR corepressor binding, primary screen, NR2E3 agonist project, biochemical, TR-FRET, GST-NR2E3, biotin-RetCOR; inhibition of corepressor binding, % at 4.78 µM; AID 2300, 2010; Photoreceptor-specific nuclear receptor (Homo sapiens), Q9Y5X4; 320,000 compounds, 0.12% hits; 1536-well;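 active means percent inhibition above the cutoff of mean plus 3 SD of all tested compounds, set per screening campaign, cut at about 20% in these data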;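 further: 0% = DMSO wells and 100% = biotin wells as full block of FRET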
#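 Test system – NR2E3–RetCOR corepressor complex · Quantity – NR2E3 fusion 1.35 nM · Buffer or medium – Tris pH 7.5 · Incubation – Compound–protein incubation for 5 h at 4 °C · Technique – TR-FRET, Eu(K)-anti-GST donor, streptavidin-D2 acceptor, ex 340, em 617/671 nm · Evaluation – percent inhibition of 671/617 nm emission ratio versus biotin and DMSO controls · Plate – 1536-well format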
# GalR3 antagonist: GalR3 antagonists in HEK293 cells, primary screen, cell-based, fluorescence readout; HEK293 GalR3-CNG cAMP membrane potential fluorescence; galR3 body fused to GalR1 C-terminus; inhibition, % at 3 µM; Galanin receptor type 3 (Homo sapiens), O60755; 360,000 compounds, 0.44% hits;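 active means inhibition above the screen-wide average plus 3 SD, cut at about 13% in these data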;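 further: forskolin and galanin both at EC90 stimulate the cells; cAMP rise reported by CNG channel membrane potential dye signal; 0% = forskolin plus galanin with DMSO and 100% = forskolin alone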
# Target sequence (O60755 1-299 limits assumed): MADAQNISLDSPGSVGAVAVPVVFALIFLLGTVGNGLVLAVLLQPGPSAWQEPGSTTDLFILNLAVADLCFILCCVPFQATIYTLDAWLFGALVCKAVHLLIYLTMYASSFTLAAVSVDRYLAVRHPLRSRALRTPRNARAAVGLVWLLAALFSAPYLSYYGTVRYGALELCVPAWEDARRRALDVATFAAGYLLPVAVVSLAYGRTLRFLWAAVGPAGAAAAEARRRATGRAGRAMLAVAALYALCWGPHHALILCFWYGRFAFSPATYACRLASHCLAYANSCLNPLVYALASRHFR
# Jurkat NFkB conf: PMA/ionomycin-induced NF-kB reporter inhibitors, Jurkat retest, confirmation, T-cell NF-kB inhibitor project, cell-based, luminescence, single concentration. shares compounds with Jurkat NFkB inh. Jurkat NF-kB luciferase, 16 h. inhibition, % at 4 µM. 2,700 compounds, 27% hits;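 active means inhibition reaching about 45% at 4 µM in either replicate, limit read from the data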;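 further: plate controls were PMA/ionomycin stimulated DMSO wells for no effect and unstimulated DMSO wells for full effect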
# Numbers without * were called inactive; . = no result given.
SMILES,697 NFkB inh,NR2E3 ag-1,Gli-Sufu antag,Jurkat NFkB inh,NR2E3 ag-2,GalR3 antagonist,Jurkat NFkB conf
c1ccc(N2CCN(c3cnc4ccccc4n3)CC2)cc1,-184.6,-155.0,4.4,-152.1,-1.6,-2.6,-98.2
CCc1cc2cc(C(=O)Nc3ccccc3F)sc2s1,2.3,-21.5,-66.2,-218.0,1.9,-7.6,-103.5
O=C(/C=C/c1ccccc1)c1c[nH]c2ccccc12,-239.5,-123.8,-78.9,-192.3,0.1,-7.5,-69.2
O=C1CC(c2cc(Br)ccc2F)c2cc3c(cc2N1)CCC3 (configuration not stated),8.4,-53.0,37.1,72.7*,-2.6,.,48.0*
Cc1cc2occ(CC(=O)Nc3nnc(C4CC4)s3)c2cc1C,-10.4,-16.1,3.4,-3.1,6.4,0.5,.
COc1cc(C(=O)NC2CC3CCCC(C2)N3Cc2ccccc2)cc(OC)c1OC (configuration not stated),-52.3,4.5,18.2,-23.6,0.2,-11.8,.
Cc1cccc(NC(=O)c2cc3ccccc3oc2=O)c1,-137.6,-72.5,-76.5,-153.8,-4.7,-8.0,-96.9
COC(=O)c1cc2c(c3c4cc(C)ccc4n(S(=O)(=O)c4cccc(C)c4)c13)C(=O)N(Cc1ccc(C(F)(F)F)cc1)C2,.,.,.,.,.,-4.6,.
CC(=O)N1CCc2cc(S(=O)(=O)Nc3ccc(C)cc3)ccc21,-11.1,-34.0,-4.5,6.5,-1.8,-11.7,.
O=C(c1cc(-c2ccc(Cl)cc2Cl)on1)N1CCCCCC1,-179.7,-193.2,.,-161.8,-2.7,-9.2,-132.2
CC1(C)CC(=O)c2c(O)cc(OCC(=O)Nc3ccc(S(N)(=O)=O)cc3)cc2O1,8.0,-26.6,-15.4,5.4,3.9,-7.7,.
COc1ccc(C(=O)Nc2cc([N+](=O)[O-])ccc2N2CCN(C)CC2)cc1,14.4,-27.8,6.1,-25.6,2.6,-2.5,.
COc1ccc(C(=O)Nc2nc3cc4c(cc3s2)OCO4)c(OC)c1,-179.2,-138.0,-96.2,-174.1,-59.8,-3.2,-82.5
COc1ccccc1C=NN=Cc1ccccc1O,.,-3.4,-29.9,.,.,-1.9,.
COc1cccc(C(=O)N2CCC[C@@H]2C(=O)N2CCC[C@H]2C(=O)NCc2ccccc2)c1,.,.,.,.,.,-6.2,.
CC(Oc1ccc(Br)cc1Cl)C(=O)Nc1ccncc1 (configuration not stated),9.5,-15.2,8.4,53.3*,3.6,-15.2,36.8
CCCC(=O)NC(c1ccc(OC)cc1)c1ccc2cccnc2c1O (configuration not stated),-16.8,-31.5,46.8,62.0*,1.0,-3.9,59.5*
O=c1c2ccccc2nc2n1CCc1c-2[nH]c2ccccc12,-175.6,-103.9,-133.6,-193.5,1.1,6.3,-85.1
CCC(C)(C)NC(=O)CN(C(=O)CCC(=O)Nc1nccs1)c1ccccc1C,4.1,-7.1,-21.3,3.0,4.9,-5.5,.
COc1ccc2c(c1OC)C(=O)N(c1cccc(C(F)(F)F)c1)C2,-119.2,-124.3,-61.5,-163.7,3.9,-2.3,-53.1
COC(=O)c1ccccc1NC1=C/C(=N\S(=O)(=O)c2ccc(C(=O)O)cc2)c2ccccc2C1=O,-0.6,10.5,4.7,18.9,3.6,.,.
O=C(NC1CCCCC1)c1ccc(-c2cccc([N+](=O)[O-])c2)o1,-238.9,-85.6,-42.1,-160.6,1.4,-3.9,-61.7
O=C(CSC1=NS(=O)(=O)c2cc(F)ccc2N1)NCc1ccc(F)cc1,11.6,-24.0,-2.4,3.0,-0.3,-4.7,.
CN1CCN(CCCN2c3ccccc3Sc3ccc(Cl)cc32)CC1,9.3,2.4,16.0,6.8,-6.4,-5.4,.
Cc1nc(-c2ccc(NC(=O)c3ccccc3)cc2)cs1,-84.9,-125.0,-153.7,-194.9,3.4,-5.4,-124.8
SMILES,697 NFkB inh,NR2E3 ag-1,Gli-Sufu antag,Jurkat NFkB inh,NR2E3 ag-2,GalR3 antagonist,Jurkat NFkB conf
COc1ccc(C(=O)N/N=C/c2ccccn2)cc1OC,6.3,-9.3,-17.6,-6.2,3.0,1.6,.
CCCCCCC12Cc3cc(OC)c(OC)cc3C(O1)c1c(cc(C)oc1=O)O2 (configuration not stated),.,.,.,.,.,-6.2,.
COc1ccc(/C=N/N2CCN(Cc3ccccc3)CC2)cc1,-27.8,17.0,3.1,-2.7,.,-7.4,.
Cc1ccc(C)c(N=Nc2ccc(O)c3ncccc23)c1,-103.2,15.2,66.9*,78.3*,2.7,-4.5,65.5*
COc1ccc(N(S(=O)(=O)c2ccccc2)S(=O)(=O)c2ccccc2)c(N)c1,-1.3,-8.4,-3.0,50.6*,-1.1,-5.9,3.9
COc1ccccc1NC(=O)CSc1nnnn1-c1ccccc1OC,-1.0,-21.0,-1.9,-0.6,0.8,-1.2,.
COC(=O)[C@]12C[C@H](CC(=O)N3CCCC3)C(=O)N(Cc3ccc4c(c3)OCO4)C1=C[C@H](COCc1ccccc1)O[C@@H]2C,.,.,.,.,.,-4.4,.
Cc1ccc(S(=O)(=O)N(C)CC(=O)Nc2cc(C)ccn2)cc1,-48.5,-88.9,-6.9,-74.5,2.1,-4.1,.
CC1CCCC(C)N1C(=O)COC(=O)c1cccs1 (configuration not stated),0.0,-23.2,-9.8,-6.3,.,-7.7,.
COc1ccccc1C(=O)N1CCN(c2cccc(Cl)c2)CC1,-35.5,-71.0,10.2,55.9*,-1.2,2.7,33.2
COC(=O)c1ccc(-c2cccc(CN3CCN(c4ncc(Cc5ccccc5)cn4)CC3)c2)cc1,.,.,.,.,.,-1.9,.
CC1(C)C(=O)OC(c2ccco2)C(C)(C)C1=O (configuration not stated),7.2,0.2,-9.4,14.9,-1.2,1.4,.
COc1cccc(-c2nc(-c3ccc(Br)o3)no2)c1,-249.8,-127.5,-96.0,-186.6,2.8,-6.3,-133.9
C(=Cc1nc2ccccc2o1)c1ccc2c(c1)OCO2,.,-101.8,.,.,.,-6.7,.
CCCCCC(=O)N[C@@H](c1ccccc1)[C@@H](O)C(=O)O[C@H]1C[C@@]2(O)[C@@H](OC(=O)c3ccccc3)C3[C@](C)(C(=O)[C@H](OC(C)=O)C(=C1C)C2(C)C)[C@@H](O)C[C@H]1OC[C@@]31OC(C)=O (some centres not stated),-6.7,-29.5,-4.4,71.9*,1.6,-5.3,55.5*
C[C@H]1CN([C@@H](C)CO)C(=O)CCCn2cc(nn2)CO[C@@H]1CN(C)C(=O)c1ccc2ccn(C)c2c1,.,.,.,.,.,1.3,.
O=C1c2cccnc2-c2ncccc21,10.5,-12.4,-0.6,5.2,0.8,-2.5,.
O=C(O)c1ccc(N/N=C/c2ccc3c(c2)OCO3)cc1,29.3,-37.5,47.8,75.2*,-3.6,4.0,43.1
O=c1c2ccccc2oc2cc(NCCCN3CCOCC3)ccc12,-218.6,-43.9,-31.8,-184.0,10.2,-5.0,-53.2

# Source: PubChem (several laboratories)
